Experimental data as given in ChEMBL document CHEMBL1145430, “Synthesis and simple 18F-labeling of 3-fluoro-5-(2-(2-(fluoromethyl)thiazol-4-yl)ethynyl)benzonitrile as a high affinity radioligand for imaging monkey brain metabotropic glutamate subtype-5 receptors with positron emission tomography” (J Med Chem, 2007).

What was measured:
[1] = target: Metabotropic glutamate receptor 5 (Rattus norvegicus, UniProt P31424); test: Displacement of […] from mGluR5 in rat brain membrane; type: cell membranes
Sequence of Metabotropic glutamate receptor 5 (P31424 whole entry): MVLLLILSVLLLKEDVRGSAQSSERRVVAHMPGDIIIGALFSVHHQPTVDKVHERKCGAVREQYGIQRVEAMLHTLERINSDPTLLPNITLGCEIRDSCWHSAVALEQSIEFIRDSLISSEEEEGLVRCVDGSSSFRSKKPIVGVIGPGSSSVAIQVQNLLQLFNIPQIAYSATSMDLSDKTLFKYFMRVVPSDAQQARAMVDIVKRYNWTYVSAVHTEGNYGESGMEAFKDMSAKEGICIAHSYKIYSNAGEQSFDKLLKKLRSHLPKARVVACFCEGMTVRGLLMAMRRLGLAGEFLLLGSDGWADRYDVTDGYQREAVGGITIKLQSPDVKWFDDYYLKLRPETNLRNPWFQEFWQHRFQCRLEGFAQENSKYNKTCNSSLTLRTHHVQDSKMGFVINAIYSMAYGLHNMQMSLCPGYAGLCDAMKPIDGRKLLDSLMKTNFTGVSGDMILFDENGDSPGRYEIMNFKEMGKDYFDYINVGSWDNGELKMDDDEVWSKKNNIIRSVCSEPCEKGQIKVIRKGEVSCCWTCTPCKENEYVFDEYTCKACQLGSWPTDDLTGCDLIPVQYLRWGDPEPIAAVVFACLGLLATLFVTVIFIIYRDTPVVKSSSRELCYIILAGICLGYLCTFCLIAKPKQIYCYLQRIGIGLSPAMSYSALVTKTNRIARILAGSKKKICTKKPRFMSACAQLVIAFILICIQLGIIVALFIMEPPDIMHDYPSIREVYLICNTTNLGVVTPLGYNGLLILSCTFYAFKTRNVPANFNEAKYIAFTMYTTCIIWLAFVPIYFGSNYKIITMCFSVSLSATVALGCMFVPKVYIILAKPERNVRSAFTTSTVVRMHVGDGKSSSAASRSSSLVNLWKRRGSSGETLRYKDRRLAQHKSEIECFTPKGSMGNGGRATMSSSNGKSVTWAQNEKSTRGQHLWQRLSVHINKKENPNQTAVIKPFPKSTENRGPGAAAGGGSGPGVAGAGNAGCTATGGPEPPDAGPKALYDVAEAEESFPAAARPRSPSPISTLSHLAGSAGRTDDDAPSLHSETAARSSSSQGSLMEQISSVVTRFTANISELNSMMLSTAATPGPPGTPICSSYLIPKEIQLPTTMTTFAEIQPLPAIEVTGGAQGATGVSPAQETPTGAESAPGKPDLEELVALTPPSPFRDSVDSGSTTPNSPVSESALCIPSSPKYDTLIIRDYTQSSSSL
Outline: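 Competition binding against [³H]MPEPy in rat whole-brain membranes (minus cerebellum and brainstem), homogenized in 50 mM Tris-HCl/saline pH 7.5, pelleted at 39 800 g. Membranes 5 mg/800 µL final. Competitor from 10 mM ethanol stock, final 0.01 nM to 1 mM. Incubated 1 h at 22 °C, filtered on PEI-soaked GF/B, washed with cold saline, scintillation counted. Three determinations.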

[2] = test system: Plasma; test: Stability in rhesus monkey plasma at 5 uCi after 168 mins; type: ADME, cell-free, Macaca mulatta; conditions: 2.8 h
Outline: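 Plasma was obtained by spinning whole monkey blood at 1800 g for 5 min. Plasma (1.0 mL) was incubated with 5 μCi radioligand at room temperature for 168 min, and a sample was analyzed by reverse-phase radio-HPLC.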

[3] = test system: Blood; test: Biodistribution in rhesus monkey blood at 4 mCi, iv after180 mins; type: ADME, organism-based, Macaca mulatta; conditions: in vivo, 3 h
Outline: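 Anesthetized rhesus monkey given [18F] radioligand i.v. Heparinized blood drawn at 1 min intervals to 5 min, then at 10, 25, 40, 60, 90, 120 and 180 min, and kept on ice. Centrifuged 1800 g for 1.5 min. Plasma and cells γ-counted to give the partition of radioactivity into the cellular fraction.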

[4] = Stability in human brain at 50 uCi in 37 degC after 3 hrs; type: ADME, tissue-based
Outline: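 Human brain tissue (1.76 g) was homogenized in ice-cold saline (3 mL), then mixed with about 50 μCi radioligand in ethanol–water 1:1. The mixture was incubated at 37 °C and sampled at 5-180 min. Samples were taken into carrier-spiked acetonitrile plus 0.5 M KF, counted and centrifuged at 10 000 g. Supernatants went to HPLC, and pellets were counted to give recovery.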

[5] = Stability in phosphate buffered saline at pH 7.4 after 71 mins; type: physicochemical; conditions: buffer, pH 7.4, 71 min
Outline: (§1)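 The radioligand was dissolved in water, sampled at 34, 48 and 159 min, and analyzed at once by reverse-phase radio-HPLC (Novapak C-18, MeOH–H2O–Et3N 70:30:0.1, 2.0 mL/min). A second solution in 0.9% saline containing 0.15 mM phosphoric acid was sampled at 54 and 71 min and analyzed the same way.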

[6] = Stability in human whole blood at 2 uCi; type: ADME, tissue-based; conditions: read-out: Stability
Outline: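 Radioligand (2 μCi) was added to human whole blood (2.0 mL) at 23 °C and sampled at 10-90 min. Each sample was mixed with acetonitrile spiked with carrier and with KF (0.5 M), counted and centrifuged at 10 000 g for 1 min. The supernatant was analyzed by radio-HPLC.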

[7] = test system: Hippocampus; test: Drug uptake in rhesus monkey hippocampus at 4 mCi, iv after 60 to 120 mins; type: ADME, organism-based, Macaca mulatta; conditions: in vivo
Outline: (§2)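 Anesthetized rhesus monkey (~10 kg; ketamine, propofol, isoflurane) given [18F] radioligand 4.0 mCi i.v. Imaged on HRRT with attenuation and scatter correction. Regional time–activity curves from MRI-coregistered regions of interest, expressed as %SUV (normalized for injected activity and body weight). Hippocampal uptake averaged over 60–120 min.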

[8] = Stability in aqueous solution after 159 mins; type: physicochemical; conditions: buffer, 2.65 h; outline: as §1
[9] = test system: Hippocampus; test: Drug uptake in rhesus monkey hippocampus at 4 mCi, iv in presence of 6-methyl-2-(phenylethynyl)-pyridine after 60 to 120 mins; type: ADME, organism-based, Macaca mulatta; conditions: in vivo
Outline: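 Same rhesus monkey on a separate day, given blocker 5 mg/kg i.v. in saline with 10% ethanol 15 min before [18F] radioligand (3.8 mCi i.v.). HRRT PET. Regional uptake expressed as %SUV from MRI-coregistered regions of interest, averaged over 60–120 min.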

[10] = test system: Striatum; test: Drug uptake in rhesus monkey striatum at 4 mCi, iv in presence of 6-methyl-2-(phenylethynyl)-pyridine after 60 to 120 mins; type: ADME, organism-based, Macaca mulatta; conditions: in vivo
Outline: (§3)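 Rhesus monkey (~10 kg) anesthetized with ketamine (10 mg/kg, i.m.) and propofol (5 mg/kg, i.v.), then isoflurane 1.0-4.0% in oxygen; body temperature 37-37.5 °C. Radioligand given i.v. and imaged on HRRT PET with attenuation and scatter correction. For blockade, MPEP/MTEP (5 mg/kg, i.v., in saline with 10% ethanol) given 15 min before tracer in the same monkey. Striatal ROI expressed as %SUV (normalized to injected activity and body weight) over 60-120 min.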

[11] = test system: Striatum; test: Drug uptake in rhesus monkey striatum at 4 mCi, iv after 60 to 120 mins; type: ADME, organism-based, Macaca mulatta; conditions: in vivo; outline: as §3
[12] = test system: Brain; test: Drug uptake in rhesus monkey brain at 4 mCi, iv; type: ADME, organism-based, Macaca mulatta; conditions: in vivo; outline: as §2
[13] = Stability in rhesus monkey brain at 100 uCi in 37 degC after 90 mins; type: ADME, tissue-based, Macaca mulatta
Outline: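 Monkey brain tissue (3.34 g, stored at -70 °C for 1 year) was homogenized on ice with about 100 μCi radioligand, incubated at 37 °C and sampled at 5-90 min. Samples were taken into acetonitrile spiked with carrier plus 0.5 M KF, counted and centrifuged at 10 000 g for 1 min. Supernatants went to HPLC, and pellets were counted to give recovery.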

IC50 [1] [nM]	Stability [2]	Drug uptake [3] [%]	remaining at 3 h, 50 uCi [4] [%]	Stability [5]	remaining at 2 uCi [6] [%]	Drug uptake [7] [%]	Stability [8]	Drug uptake [9] [%]	Drug uptake [10] [%]	Drug uptake [11] [%]	Drug uptake [12] [%]	remaining at 1.5 h, 100 uCi [13] [%]	Structure (SMILES)
0.23	–	–	–	–	–	–	–	–	–	–	–	–	N#Cc1cncc(C#Cc2csc(CF)n2)c1
–	Stable	33.9	98.6	Stable	> 98	500	Stable	200	200	500	450	98.2	N#Cc1cc(F)cc(C#Cc2csc(C[18F])n2)c1
0.06	–	–	–	–	–	–	–	–	–	–	–	–	N#Cc1cccc(C#Cc2csc(CF)n2)c1
